Test results as given in ChEMBL document CHEMBL1828552, “Synthesis and studies of novel 2-(4-cyano-3-trifluoromethylphenyl amino)-4-(quinoline-4-yloxy)-6-(piperazinyl/piperidinyl)-s-triazines as potential antimicrobial, antimycobacterial and anticancer agents” (2011).
Values after ≈ are worked out from the molar mass of the structure shown.

What was measured:
Aspergillus niger [1] = assay: Antifungal activity against 10^5 CFU/mL Aspergillus niger MTCC 282 at 100 ug/ml after 48 hrs by disc diffusion technique; format: functional; conditions: MTCC 282, 48 h, read-out: IZ
In short: (§1)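 Disc diffusion. Mueller-Hinton agar autoclaved 120 °C 30 min, poured 5 mm deep. Surface swabbed with 10⁵ CFU/mL suspension […]. 6.25 mm filter-paper discs soaked in compound in DMSO; DMSO-only disc as blank. Incubated 37 ± 1 °C, 24 h for bacteria or 48 h for fungi. Ciprofloxacin and ketoconazole discs as reference drugs. Inhibition zone measured in mm.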

Aspergillus niger [2] = assay: Antifungal activity against 10^5 CFU/mL Aspergillus niger MTCC 282 after 48 hrs by agar streak dilution method; format: functional; conditions: MTCC 282, 48 h
In short: (§2)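 Agar streak dilution for fungi. Stock 100 µg/mL in DMSO; graded amounts were mixed into molten Sabouraud dextrose agar and poured at 4–5 mm depth. Serial dilutions ran over […]. About 10⁵ CFU/mL inoculum was applied, with incubation at 37 ± 1 °C for 48 h. MIC was read from the dilution series.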

Aspergillus fumigatus [3] = assay: Antifungal activity against 10^5 CFU/mL Aspergillus fumigatus MTCC 343 after 48 hrs by agar streak dilution method; format: functional; conditions: MTCC 343, 48 h; in short: as §2
Aspergillus fumigatus [4] = assay: Antifungal activity against 10^5 CFU/mL Aspergillus fumigatus MTCC 343 at 100 ug/ml after 48 hrs by disc diffusion technique; format: functional; conditions: MTCC 343, 48 h, read-out: IZ; in short: as §1
Candida albicans [5] = assay: Antifungal activity against 10^5 CFU/mL Candida albicans MTCC 183 at 100 ug/ml after 48 hrs by disc diffusion technique; format: functional; conditions: MTCC 183, 48 h, read-out: IZ; in short: as §1
Aspergillus clavatus [6] = assay: Antifungal activity against 10^5 CFU/mL Aspergillus clavatus MTCC 1323 at 100 ug/ml after 48 hrs by disc diffusion technique; format: functional; conditions: MTCC 1323, 48 h, read-out: IZ; in short: as §1
Aspergillus clavatus [7] = assay: Antifungal activity against 10^5 CFU/mL Aspergillus clavatus MTCC 1323 after 48 hrs by agar streak dilution method; format: functional; conditions: MTCC 1323, 48 h; in short: as §2
Candida albicans [8] = assay: Antifungal activity against 10^5 CFU/mL Candida albicans MTCC 183 after 48 hrs by agar streak dilution method; format: functional; conditions: MTCC 183, 48 h; in short: as §2
Proteus vulgaris [9] = assay: Antibacterial activity against 10^5 CFU/mL Proteus vulgaris MTCC 1771 at 100 ug/ml after 24 hrs by disc diffusion technique; format: functional; conditions: MTCC 1771, 24 h, read-out: IZ
In short: (§3)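 Disc diffusion on Mueller–Hinton agar poured 5 mm deep. The surface was swabbed with a 10⁵ CFU/mL […] suspension. Filter-paper discs 6.25 mm in diameter were soaked in compound in DMSO and placed on the agar. Plates were incubated 24 h at 37 ± 1 °C, and the inhibition zone was measured in mm. A DMSO disc served as blank.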

Klebsiella pneumoniae [10] = assay: Antibacterial activity against 10^5 CFU/mL Klebsiella pneumoniae MTCC 109 after 24 hrs by agar streak dilution method; format: functional; conditions: MTCC 109, 24 h
In short: (§4)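 Agar streak dilution. Stock 100 µg/mL in DMSO; graded amounts were mixed into molten nutrient agar and poured at 4–5 mm depth. Plates carried serial dilutions over […]. About 10⁵ CFU/mL of each bacterium was applied, and plates were incubated at 37 ± 1 °C for 24 h. MIC was read from the dilution series.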

Bacillus cereus [11] = assay: Antibacterial activity against 10^5 CFU/mL Bacillus cereus MTCC 619 after 24 hrs by agar streak dilution method; format: functional; conditions: MTCC 619, 24 h; in short: as §4
Staphylococcus aureus [12] = assay: Antibacterial activity against 10^5 CFU/mL Staphylococcus aureus MTCC 96 after 24 hrs by agar streak dilution method; format: functional; conditions: MTCC 96, 24 h; in short: as §4
Bacillus cereus [13] = assay: Antibacterial activity against 10^5 CFU/mL Bacillus cereus MTCC 619 at 100 ug/ml after 24 hrs by disc diffusion technique; format: functional; conditions: MTCC 619, 24 h, read-out: IZ; in short: as §3
Klebsiella pneumoniae [14] = assay: microbe, parasite or virus in culture; conditions: MTCC 109, 24 h, read-out: IZ
Salmonella typhi [15] = assay: Antibacterial activity against 10^5 CFU/mL Salmonella typhi MTCC 733 after 24 hrs by agar streak dilution method; format: functional, Salmonella enterica subsp. enterica serovar Typhi; conditions: Salmonella enterica, MTCC 733, 24 h
Pseudomonas aeruginosa [16] = assay: Antibacterial activity against 10^5 CFU/mL Pseudomonas aeruginosa MTCC 741 after 24 hrs by agar streak dilution method; format: functional; conditions: MTCC 741, 24 h; in short: as §4
Salmonella typhi [17] = assay: Antibacterial activity against 10^5 CFU/mL Salmonella typhi MTCC 733 at 100 ug/ml after 24 hrs by disc diffusion technique; format: functional, Salmonella enterica subsp. enterica serovar Typhi; conditions: Salmonella enterica, MTCC 733, 24 h; read-out: IZ; in short: as §1
Shigella flexneri [18] = assay: Antibacterial activity against 10^5 CFU/mL Shigella flexneri MTCC 1457 after 24 hrs by agar streak dilution method; format: functional; conditions: MTCC 1457, 24 h; in short: as §4
Proteus vulgaris [19] = assay: Antibacterial activity against 10^5 CFU/mL Proteus vulgaris MTCC 1771 after 24 hrs by agar streak dilution method; format: functional; conditions: MTCC 1771, 24 h; in short: as §4
Escherichia coli [20] = assay: Antibacterial activity against 10^5 CFU/mL Escherichia coli MTCC 739 after 24 hrs by agar streak dilution method; format: functional; conditions: MTCC 739, 24 h; in short: as §4
Staphylococcus aureus [21] = assay: Antibacterial activity against 10^5 CFU/mL Staphylococcus aureus MTCC 96 at 100 ug/ml after 24 hrs by disc diffusion technique; conditions: MTCC 96, 24 h, read-out: IZ
Escherichia coli [22] = assay: microbe, parasite or virus in culture; conditions: MTCC 739, 24 h, read-out: IZ
Pseudomonas aeruginosa [23] = assay: microbe, parasite or virus in culture; conditions: MTCC 741, 24 h, read-out: IZ
Shigella flexneri [24] = assay: Antibacterial activity against 10^5 CFU/mL Shigella flexneri MTCC 1457 at 100 ug/ml after 24 hrs by disc diffusion technique; format: functional; conditions: MTCC 1457, 24 h, read-out: IZ; in short: as §3
Aspergillus niger [25] = assay: Antifungal activity against 10^5 CFU/mL Aspergillus niger MTCC 282 after 48 hrs by disc diffusion technique; format: functional
Proteus vulgaris [26] = assay: Antibacterial activity against 10^5 CFU/mL Proteus vulgaris MTCC 1771 after 24 hrs by disc diffusion technique; format: functional; in short: as §3
Candida albicans [27] = assay: Antifungal activity against 10^5 CFU/mL Candida albicans MTCC 183 after 48 hrs by disc diffusion technique; format: functional
Pseudomonas aeruginosa [28] = assay: Antibacterial activity against 10^5 CFU/mL Pseudomonas aeruginosa MTCC 741 after 24 hrs by disc diffusion technique; format: functional; in short: as §3
Bacillus cereus [29] = assay: Antibacterial activity against 10^5 CFU/mL Bacillus cereus MTCC 619 after 24 hrs by disc diffusion technique; format: functional; in short: as §3
Klebsiella pneumoniae [30] = assay: Antibacterial activity against 10^5 CFU/mL Klebsiella pneumoniae MTCC 109 after 24 hrs by disc diffusion technique; format: functional; in short: as §3
Escherichia coli [31] = assay: Antibacterial activity against 10^5 CFU/mL Escherichia coli MTCC 739 after 24 hrs by disc diffusion technique; format: functional; in short: as §3
Aspergillus clavatus [32] = assay: Antifungal activity against 10^5 CFU/mL Aspergillus clavatus MTCC 1323 after 48 hrs by disc diffusion technique; format: functional
Shigella flexneri [33] = assay: Antibacterial activity against 10^5 CFU/mL Shigella flexneri MTCC 1457 after 24 hrs by disc diffusion technique; format: functional; in short: as §3
Staphylococcus aureus [34] = assay: Antibacterial activity against 10^5 CFU/mL Staphylococcus aureus MTCC 96 after 24 hrs by disc diffusion technique; format: functional; in short: as §3
[35] = system: Mycobacterium tuberculosis; assay: Antimycobacterial activity against 10^4 to 10^7 CFU/mL Mycobacterium tuberculosis H37Rv after 24 hrs measured after 28 days post-inoculation; format: functional
In short: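 Secondary MIC on Lowenstein-Jensen medium. DMSO dilutions (50, 25, 12.5, 6.25, […]) added to L.J. medium, then inspissated. Tubes incubated at 37 ± 1 °C for 24 h, then streaked with 5×10⁴ H37Rv bacilli per tube. Growth read at 12, 22 and 28 days against drug-free controls. MIC = no colonies or fewer than 20 colonies.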

Salmonella typhi [36] = assay: Antibacterial activity against 10^5 CFU/mL Salmonella typhi MTCC 733 after 24 hrs by disc diffusion technique; format: functional, Salmonella enterica subsp. enterica serovar Typhi; in short: as §1
DU-145 = assay: Cytotoxicity against […] human DU145 cells after 48 hrs by SRB assay; format: functional; conditions: DU-145, 48 h
In short: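 SRB assay in DU-145 cells grown in RPMI 1640 with 10% FBS and 2 mM L-glutamine. Cells were plated and held 24 h before addition of four 10-fold concentrations. After 48 h, cells were TCA-fixed, stained with 0.4% SRB and read at 540 nm. GI50, TGI and LC50 were derived against time-zero and control wells; each value is the mean of three experiments.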

Aspergillus fumigatus [37] = assay: Antifungal activity against 10^5 CFU/mL Aspergillus fumigatus MTCC 343 after 48 hrs by disc diffusion technique; format: functional

CC(=O)N1CCN(c2ccc(OCC3COC(Cn4ccnc4)(c4ccc(Cl)cc4Cl)O3)cc2)CC1 (configuration not stated) [KETOCONAZOLE]
zone of inhibition at 100 µg/mL (Aspergillus niger [1]): 30 mm | MIC (Aspergillus niger [2]): ≤ 3 µg/mL | MIC (Aspergillus fumigatus [3]): ≤ 1 µg/mL | zone of inhibition at 100 µg/mL (Aspergillus fumigatus [4]): 29 mm | zone of inhibition at 100 µg/mL (Candida albicans [5]): 33 mm | zone of inhibition at 100 µg/mL (Aspergillus clavatus [6]): 31 mm | MIC (Aspergillus clavatus [7]): ≤ 1 µg/mL | MIC (Candida albicans [8]): ≤ 1 µg/mL

O=C(O)c1cn(C2CC2)c2cc(N3CCNCC3)c(F)cc2c1=O [CIPROFLOXACIN]
zone of inhibition at 100 µg/mL (Proteus vulgaris [9]): 31 mm | MIC (Klebsiella pneumoniae [10]): ≤ 1 µg/mL | MIC (Bacillus cereus [11]): ≤ 1 µg/mL | MIC (Staphylococcus aureus [12]): ≤ 1 µg/mL | zone of inhibition at 100 µg/mL (Bacillus cereus [13]): 31 mm | zone of inhibition at 100 µg/mL (Klebsiella pneumoniae [14]): 33 mm | MIC (Salmonella typhi [15]): ≤ 1 µg/mL | MIC (Pseudomonas aeruginosa [16]): ≤ 1 µg/mL | zone of inhibition at 100 µg/mL (Salmonella typhi [17]): 30 mm | MIC (Shigella flexneri [18]): ≤ 3 µg/mL | MIC (Proteus vulgaris [19]): ≤ 1 µg/mL | MIC (Escherichia coli [20]): ≤ 1 µg/mL | zone of inhibition at 100 µg/mL (Staphylococcus aureus [21]): 30 mm | zone of inhibition at 100 µg/mL (Escherichia coli [22]): 32 mm | zone of inhibition at 100 µg/mL (Pseudomonas aeruginosa [23]): 33 mm | zone of inhibition at 100 µg/mL (Shigella flexneri [24]): 32 mm

CC1CC(C)CN(c2nc(Nc3ccc(C#N)c(C(F)(F)F)c3)nc(Oc3ccnc4ccccc34)n2)C1 (configuration not stated)
inhibition zone (IZ) (Aspergillus niger [25]): 23 mm | inhibition zone (IZ) (Proteus vulgaris [26]): 27 mm | MIC (Klebsiella pneumoniae [10]): 25 µg/mL (≈ 48.1 µM) | MIC (Aspergillus niger [2]): 50 µg/mL (≈ 96.2 µM) | inhibition zone (IZ) (Candida albicans [27]): 18 mm | MIC (Aspergillus fumigatus [3]): 50 µg/mL (≈ 96.2 µM) | MIC (Bacillus cereus [11]): 12.5 µg/mL (≈ 24.1 µM) | MIC (Staphylococcus aureus [12]): 6.25 µg/mL (≈ 12 µM) | inhibition zone (IZ) (Pseudomonas aeruginosa [28]): 24 mm | MIC (Salmonella typhi [15]): 12.5 µg/mL (≈ 24.1 µM) | MIC (Pseudomonas aeruginosa [16]): 12.5 µg/mL (≈ 24.1 µM) | inhibition zone (IZ) (Bacillus cereus [29]): 25 mm | inhibition zone (IZ) (Klebsiella pneumoniae [30]): 23 mm | inhibition zone (IZ) (Escherichia coli [31]): 25 mm | inhibition zone (IZ) (Aspergillus clavatus [32]): 26 mm | MIC (Shigella flexneri [18]): 12.5 µg/mL (≈ 24.1 µM) | MIC (Proteus vulgaris [19]): 6.25 µg/mL (≈ 12 µM) | MIC (Escherichia coli [20]): 12.5 µg/mL (≈ 24.1 µM) | inhibition zone (IZ) (Shigella flexneri [33]): 25 mm | inhibition zone (IZ) (Staphylococcus aureus [34]): 27 mm | MIC99 [35]: 3.12 µg/mL (≈ 6.01 µM) | MIC (Aspergillus clavatus [7]): 25 µg/mL (≈ 48.1 µM) | inhibition zone (IZ) (Salmonella typhi [36]): 27 mm | GI50 (DU-145): 27.2 µM | LC50 (concentration giving 50% net cell kill relative to time zero) (DU-145): > 100 µM | TGI (DU-145): 68 µM | inhibition zone (IZ) (Aspergillus fumigatus [37]): 25 mm | MIC (Candida albicans [8]): 100 µg/mL (≈ 192 µM)
